Publication PMC4304478 (Journal of the American Chemical Society, 2014)
*1 amine or outer side, *2 acyl side, *3 side chain or, on linkers, in order; H or OH if unused. Bridges are numbered along the chain shown (N, C = ends). Roman numbers before positions name the chains, in order. Where no end group is shown, it is not given here. [ ]: non-standard residue; d: D form. X1 = O=C(NCCCOCCCCOCCCNC(=O)c1ccc(/C=N/OCC(=O)[*:2])cc1)c1ccc(/C=N/OCC(=O)[*:1])cc1; Dap = NC[C@H](N)C(=O)O

Legend:
[1] = target: integrin receptors (αvβ5) expressed on MDA-MB-231 cells (Homo sapiens, UniProt P06756+P18084); assay: Competition binding assay with Alexa488-2.5F on MDA-MB-231 cells; details: from competition IC50 values
[2] = test system: MDA-MB-231 cells; assay: Cell proliferation assay; format: cell-based, human; details: varying concentrations, 12–72 h, Cell Counting Kit-8; relative to cilengitide
Outline: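 MDA-MB-231 cells exposed to varying concentrations of test knottins or a reference compound for 12–72 h. Proliferation was read out as […] activity in living cells with the CCK-8 kit. Concentration–response was read at 72 h, and the time course used 1 μM protein. Values are expressed relative to an untreated control.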

Sequence of integrin receptors (αvβ5) expressed on MDA-MB-231 cells (P06756 891-1048): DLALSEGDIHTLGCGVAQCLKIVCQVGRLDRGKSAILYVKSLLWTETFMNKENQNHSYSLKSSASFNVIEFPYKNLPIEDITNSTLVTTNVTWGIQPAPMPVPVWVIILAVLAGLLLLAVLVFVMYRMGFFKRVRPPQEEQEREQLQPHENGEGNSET
Sequence of integrin receptors (αvβ5) expressed on MDA-MB-231 cells (P18084 24-799): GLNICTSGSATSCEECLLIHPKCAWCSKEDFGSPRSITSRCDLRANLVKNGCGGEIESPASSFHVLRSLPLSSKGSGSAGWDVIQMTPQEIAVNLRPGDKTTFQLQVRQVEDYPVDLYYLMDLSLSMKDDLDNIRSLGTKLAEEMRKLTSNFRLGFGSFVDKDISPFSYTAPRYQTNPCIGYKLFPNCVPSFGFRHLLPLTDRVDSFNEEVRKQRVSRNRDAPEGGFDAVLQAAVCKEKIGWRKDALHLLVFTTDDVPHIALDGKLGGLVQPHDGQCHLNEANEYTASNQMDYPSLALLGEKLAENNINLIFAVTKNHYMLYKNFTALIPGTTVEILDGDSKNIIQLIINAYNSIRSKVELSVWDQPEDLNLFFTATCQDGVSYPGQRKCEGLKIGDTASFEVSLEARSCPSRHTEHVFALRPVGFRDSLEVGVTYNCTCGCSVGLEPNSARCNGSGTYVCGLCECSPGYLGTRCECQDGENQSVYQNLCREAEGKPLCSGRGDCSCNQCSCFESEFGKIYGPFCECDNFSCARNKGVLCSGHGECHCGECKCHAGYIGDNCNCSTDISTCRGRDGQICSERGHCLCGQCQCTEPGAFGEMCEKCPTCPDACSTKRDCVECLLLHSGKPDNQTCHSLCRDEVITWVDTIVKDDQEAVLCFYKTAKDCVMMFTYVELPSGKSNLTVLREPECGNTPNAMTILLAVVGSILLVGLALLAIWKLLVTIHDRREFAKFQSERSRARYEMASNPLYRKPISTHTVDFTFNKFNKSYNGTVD
Sequence of integrin receptors (αvβ5) expressed on MDA-MB-231 cells (P06756 31-889): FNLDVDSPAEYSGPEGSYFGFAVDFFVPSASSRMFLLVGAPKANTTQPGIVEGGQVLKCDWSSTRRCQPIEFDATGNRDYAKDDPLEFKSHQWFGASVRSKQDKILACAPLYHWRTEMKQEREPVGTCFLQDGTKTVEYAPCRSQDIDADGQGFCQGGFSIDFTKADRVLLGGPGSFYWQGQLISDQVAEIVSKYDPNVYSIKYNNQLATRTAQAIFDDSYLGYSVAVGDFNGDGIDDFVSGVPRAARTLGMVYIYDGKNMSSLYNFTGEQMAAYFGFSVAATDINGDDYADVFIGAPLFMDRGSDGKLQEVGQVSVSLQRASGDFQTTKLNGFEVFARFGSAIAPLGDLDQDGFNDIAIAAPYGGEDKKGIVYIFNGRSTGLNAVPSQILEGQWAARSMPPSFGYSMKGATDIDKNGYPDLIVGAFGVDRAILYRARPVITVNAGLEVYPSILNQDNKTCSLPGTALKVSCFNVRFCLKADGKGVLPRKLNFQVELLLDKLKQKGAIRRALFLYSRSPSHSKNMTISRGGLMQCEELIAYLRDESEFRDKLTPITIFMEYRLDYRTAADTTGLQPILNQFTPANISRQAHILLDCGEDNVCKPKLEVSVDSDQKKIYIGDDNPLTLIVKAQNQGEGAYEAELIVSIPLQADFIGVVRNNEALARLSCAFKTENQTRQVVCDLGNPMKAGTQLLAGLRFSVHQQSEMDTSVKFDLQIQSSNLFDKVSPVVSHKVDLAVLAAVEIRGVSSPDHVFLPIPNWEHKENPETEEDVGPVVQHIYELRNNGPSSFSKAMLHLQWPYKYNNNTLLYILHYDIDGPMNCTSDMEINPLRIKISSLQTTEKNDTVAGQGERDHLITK

## I: GCPRPRGDNPPLTC[Dap]QDSDCLAGCVCGPNGFCG-NH2 / II: GCPRPRGDNPPLTC[Dap]QDSDCLAGCVCGPNGFCG-NH2 (disulfide I:2-I:24, I:14-I:26, I:20-I:32, II:2-II:24, II:14-II:26, II:20-II:32; linker I:15-II:15 via X1) [D2.5F_1]
[1]
  Increase in relative binding affinity compared with cilengitide: 500 fold
  Increase in relative binding affinity compared with the knottin monomer: 60 fold
[2]
  Inhibition of MDA-MB-231 cell proliferation: significantly more potent
